# Experimental data published in ChEMBL document CHEMBL1136866, “Synthesis, antiplatelet and in silico evaluations of novel N-substituted-phenylamino-5-methyl-1H-1,2,3-triazole-4-carbohydrazides” (Bioorg Med Chem, 2009).
# The source made the active and inactive calls. The calls are words filed in the database; no cut-off is given here.
# Columns and labels:
# Type in all cases: functional
# [1] = Antiplatelet activity in human citreated platelet rich plasma assessed as inhibition of arachidonic acid-induced platelet aggregation at 100 ug/ml preincubated before arachidonic acid challenge
# How it was run: (§1)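 Human PRP from whole blood spun 120g, 5 min, room temperature; platelet count set to 3.0 × 10^5/μL with homologous platelet-poor plasma (1500g, 5 min). PRP preincubated 2 min at 37 °C with compound at 100 μg ml−1 or DMSO solvent (final 1%), then agonist added (ADP, adrenaline or arachidonic acid). Read-out: % inhibition of aggregation, measured within 3 h of blood sampling.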
# [2] = Antiplatelet activity in human citreated platelet rich plasma assessed as inhibition of arachidonic acid-induced platelet aggregation preincubated before arachidonic acid challenge
# How it was run: (§2)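 Human PRP prepared by whole-blood centrifugation (120g, 5 min, room temperature) and adjusted to 3.0 × 10^5 platelets/μL using homologous platelet-poor plasma (1500g, 5 min). Compound at 1–500 μg ml−1, or DMSO (final 1%), preincubated with PRP 2 min at 37 °C before agonist (ADP, adrenaline or arachidonic acid). IC50 in μg ml−1 from aggregation inhibition, assayed within 3 h of sampling.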
# [3] = Antiplatelet activity in human citreated platelet rich plasma assessed as inhibition of adenosine diphosphate-induced platelet aggregation preincubated before adenosine diphosphate challenge; how it was run: as §2
# [4] = Antiplatelet activity in human citreated platelet rich plasma assessed as inhibition of adrenaline-induced platelet aggregation preincubated before adrenaline challenge; how it was run: as §2
# Platelet = experiment: Antiplatelet activity in human citreated platelet rich plasma assessed as inhibition of adrenaline-induced platelet aggregation at 100 ug/ml preincubated before adrenaline challenge; how it was run: as §1
# [5] = Antiplatelet activity in human citreated platelet rich plasma assessed as inhibition of adenosine diphosphate-induced platelet aggregation at 100 ug/ml preincubated before adenosine diphosphate challenge; how it was run: as §1
SMILES,inhibition at 100 µg/mL [1],IC50 [2],IC50 [3],IC50 [4],inhibition (Platelet),inhibition at 100 µg/mL [5]
Cc1c(C(=O)N/N=C/c2ccc(Br)s2)nnn1Nc1ccccc1,≥ 50%,9.1 mg/L,317 mg/L,13.4 mg/L,Active,–
Cc1c(C(=O)N/N=C/c2ccncc2)nnn1Nc1ccccc1,≥ 50%,8.8 mg/L,278 mg/L,161 mg/L,–,–
CC(=O)Oc1ccccc1C(=O)O [ASPIRIN],–,32.5 mg/L,21.5 mg/L,11.7 mg/L,–,–
Cc1c(C(=O)N/N=C/c2ccco2)nnn1Nc1ccccc1,–,112 mg/L,338 mg/L,20.1 mg/L,Active,–
Cc1c(C(=O)N/N=C/c2ccc([N+](=O)[O-])o2)nnn1Nc1ccc(Cl)cc1,≥ 50%,35.5 mg/L,136 mg/L,147 mg/L,–,–
Cc1c(C(=O)N/N=C/c2ccco2)nnn1Nc1ccc(Cl)cc1,≥ 50%,8.9 mg/L,261 mg/L,7.8 mg/L,Active,–
Cc1c(C(=O)N/N=C/c2ccc([N+](=O)[O-])o2)nnn1Nc1ccccc1,–,169 mg/L,11.6 mg/L,8.9 mg/L,Active,> 50%
Cc1c(C(=O)N/N=C/c2ccccc2)nnn1Nc1ccc(Cl)cc1,≥ 50%,32.2 mg/L,180 mg/L,28.9 mg/L,Active,–
Cc1c(C(=O)N/N=C/c2ccncc2)nnn1Nc1ccc(Cl)cc1,≥ 50%,33.1 mg/L,169 mg/L,145 mg/L,–,–
Cc1c(C(=O)N/N=C/c2ccccc2)nnn1Nc1ccccc1,–,230 mg/L,19 mg/L,9.6 mg/L,Active,> 50%
Cc1c(C(=O)N/N=C/c2ccc(Br)s2)nnn1Nc1ccc(Cl)cc1,≥ 50%,9.1 mg/L,332 mg/L,144 mg/L,–,–
